Test results published in ChEMBL document CHEMBL1151731, “Targeting pro-invasive oncogenes with short chain fatty acid-hexosamine analogues inhibits the mobility of metastatic MDA-MB-231 breast cancer cells” (J Med Chem, 2008).
Calls of active or inactive are those of the source. The calls are words filed in the database; no cut-off is given here.

What was measured:
[1] = tested on: MDA-MB-231; test: Effect on proteosomal activity of human MDA-MB-231 cells measured after 3 days in absence of epoxomicin; assay type: functional, cell-based
Summary of the method: (§1)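 Viable MDA-MB-231 cells (100000 in 100 µL RPMI) incubated with a succinyl luminogenic proteasome substrate; activity expressed as luminescence normalized to untreated controls. Analogue exposure 3 days; epoxomicin control exposure 6 h. SEM of independent experiments in triplicate.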

[2] = tested on: MDA-MB-231; test: Induction of salic acid production in human MDA-MB-231 cells by periodate-resorcinal assay; assay type: functional, cell-based
Summary of the method: (§2)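 Periodate-resorcinol assay for total sialic acid, adapted to small volumes. Treated cells were trypsinized, washed and resuspended in PBS, Coulter-counted, and lysed by three freeze-thaw cycles. Readings taken within five minutes. Molecules per cell calculated from the harvested cell number and a sialic acid standard curve run alongside. SEM, n ≥ 3.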

[3] = target: T1, Histone deacetylase (Homo sapiens) (UniProt Q13547+O15379+Q9UBN7+Q92769+Q9UQL6+Q8WUI4+Q9BY41+Q96DB2+P56524+Q9UKV0+Q969S8); test: Inhibition of HDAC in human MDA-MB-231 cells assessed as increase in histone H3 acetylation after 2 days by densitometry
[4] = tested on: MDA-MB-231; test: Suppression of CXCR4 mRNA in human MDA-MB-231 cells after 3 days by qRT-PCR; assay type: functional, cell-based
Summary of the method: (§3)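 Cells exposed 3 days to compound. RNA extracted with Trizol, DNase-treated and column-purified. qRT-PCR with Ct measured in quadruplicate; relative expression by the 2^-ΔΔCt method. Products checked on agarose gel. SEM of independent experiments done in triplicate.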

[5] = tested on: MDA-MB-231; test: Reduction of endogenous NFKB1 (p105) mRNA level in human MDA-MB-231 cells; assay type: functional, cell-based
[6] = tested on: MDA-MB-231; test: Inhibition of human MDA-MB-231 cells migration at 50 uM by Boyden chamber assay; assay type: functional, cell-based
[7] = tested on: MDA-MB-231; test: Inhibition of human MDA-MB-231 cells invasion at 50 uM by Boyden chamber assay; assay type: functional, cell-based
[8] = tested on: MDA-MB-231; test: Antiproliferative activity against human MDA-MB-231 cells by Coulter counting analysis; assay type: functional, cell-based
Summary of the method: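 MDA-MB-231 cells grown in RPMI-1640 with 10% FBS and plated at 27000 cells/cm² with compound added at plating from EtOH stock (final EtOH 0.4% v/v). Incubated 3 days at 37 °C, 5% CO₂. Viable cells trypsinized and counted on a Coulter counter. SEM, n ≥ 3.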

[9] = tested on: MDA-MB-231; test: Inhibition of proteosomal activity of human MDA-MB-231 cells measured after 6 hrs in presence of epoxomicin; assay type: functional, cell-based; summary of the method: as §1
[10] = target: T1, Histone deacetylase (Homo sapiens); test: Inhibition of HDAC in human MDA-MB-231 cells assessed as decrease in MUC1 mRNA expression qRT-PCR; assay type: cell-based
[11] = tested on: MDA-MB-231; test: Suppression of pro-MMP9 mRNA level in human MDA-MB-231 cells after 3 days by qRT-PCR; assay type: functional, cell-based; summary of the method: as §3
[12] = target: T1, Histone deacetylase (Homo sapiens); test: Inhibition of HDAC in human MDA-MB-231 cells assessed as increase in p21 mRNA level by qRT-PCR; assay type: cell-based
[13] = tested on: MDA-MB-231; test: Inhibition of human MDA-MB-231 cells invasion at 50 uM after 2 days by Boyden chamber assay; assay type: functional, cell-based
Summary of the method: (§4)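 Cells pretreated 2 or 3 days with compound (final EtOH 0.4% v/v), then trypsinized and resuspended in serum-free RPMI-1640. 50000 viable cells per chamber (equal loading confirmed by WST-8) in modified Boyden chambers. Migration measured through 8.0 µm pores toward a serum gradient; invasion through a Matrigel layer. After 24 h at 37 °C, cells were stained with Diff-Quik and counted. Viability rechecked by WST-8 at 24 h. SEM of technical replicates (n = 6 or 3); double-sided t test.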

[14] = tested on: MDA-MB-231; test: Decrease in MUC1 mRNA transcription in human MDA-MB-231 cells by qRT-PCR; assay type: functional, cell-based
Summary of the method: (§5)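 MDA-MB-231 RNA extracted with Trizol, DNase-treated and column-purified. qRT-PCR with Ct values in quadruplicate; relative expression by 2^-ΔΔCt from average Ct. Amplicons verified by agarose gel electrophoresis.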

[15] = tested on: MDA-MB-231; test: Decrease in MMP9 gelatinase activity in human MDA-MB-231 cells after 3 days by Zymogram assay; assay type: functional, cell-based
[16] = tested on: HEK293; test: Inhibition of NF-kappaB transcriptional activity in human HEK AD293 cells at 125 uM by luciferase reporter gene assay; assay type: cell-based; parameters: scale not given: the % may be the effect or the level left
Summary of the method: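 HEK AD293 cells (DMEM, 10% FBS) lipofected with an NF-κB consensus luciferase reporter plus an equal mass of SV-promoter β-galactosidase plasmid. Replated after 24 h recovery and treated with compound. Luciferase read by chemiluminescence and β-galactosidase colorimetrically; activity expressed as their ratio. SEM of independent experiments in triplicate.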

[17] = tested on: MDA-MB-231; test: Inhibition of human MDA-MB-231 cells invasion at 150 uM after 2 days by Boyden chamber assay; assay type: functional, cell-based; summary of the method: as §4
[18] = tested on: MDA-MB-231; test: Inhibition of human MDA-MB-231 cells invasion at 50 uM after 3 days by Boyden chamber assay; assay type: functional, cell-based; summary of the method: as §4
[19] = tested on: MDA-MB-231; test: Inhibition of NF-kappaB transcriptional activity in human MDA-MB-231 cells at 125 uM by luciferase reporter gene assay; assay type: cell-based; parameters: scale not given: the % may be the effect or the level left
Summary of the method: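 MDA-MB-231 cells electroporated with an NF-κB luciferase reporter plus an equal mass of SV-promoter β-galactosidase plasmid. Replated after 24 h recovery and treated with compound. NF-κB transactivation taken as the luciferase to β-galactosidase activity ratio. SEM of independent experiments in triplicate.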

[20] = tested on: MDA-MB-231; test: Growth inhibition of human MDA-MB-231 cells assessed as rounded-up morphology after 3 days by phase contrast micrograph
[21] = tested on: MDA-MB-231; test: Inhibition of human MDA-MB-231 cells migration at 50 uM after 3 days by Boyden chamber assay; assay type: functional, cell-based; summary of the method: as §4
[22] = tested on: MDA-MB-231; test: Suppression of MUC1 transcription in human MDA-MB-231 cells by qRT-PCR; assay type: functional, cell-based; summary of the method: as §5
[23] = tested on: MDA-MB-231; test: Cytotoxicity against human MDA-MB-231 cells at >= 150 uM; assay type: functional, cell-based
[24] = tested on: MDA-MB-231; test: Increase in sialic acid production in human MDA-MB-231 cells by periodate-resorcinal assay; assay type: functional, cell-based; summary of the method: as §2
[25] = tested on: MDA-MB-231; test: Increase in human MDA-MB-231 cells invasion at 30 mM; assay type: functional, cell-based
[26] = tested on: MDA-MB-231; test: Increase in intracellular sialic acid production in human MDA-MB-231 cells at 50 mM; assay type: functional, cell-based
[27] = tested on: MDA-MB-231; test: Increase in human MDA-MB-231 cells invasion at 10 mM; assay type: functional, cell-based
[28] = tested on: HEK AD293 (Homo sapiens); test: Inhibition of NF-kappaB transcriptional activity in human HEK AD293 cells by luciferase reporter gene assay
[29] = tested on: MDA-MB-231; test: Enhancement of NFkappaB1 level in human MDA-MB-231 cells by qRT-PCR; assay type: functional, cell-based; summary of the method: as §5
[30] = tested on: MDA-MB-231; test: Growth inhibition of human MDA-MB-231 cells after 15 days; assay type: functional, cell-based
Summary of the method: (§6)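 Proliferation followed over time up to 15 days in MDA-MB-231 cells (RPMI-1640, 10% FBS, 37 °C, 5% CO₂). Compound added at plating from EtOH stock, final EtOH 0.4% v/v. Data averaged from triplicate experiments.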

[31] = tested on: MDA-MB-231; test: Downregulation of CXCR4 in human MDA-MB-231 cells by qRT-PCR; assay type: functional, cell-based
[32] = tested on: MDA-MB-231; test: Growth inhibition of human MDA-MB-231 cells after 3 to 5 days; assay type: functional, cell-based; summary of the method: as §6
[33] = tested on: MDA-MB-231; test: Increase in MUC1 mRNA transcription in human MDA-MB-231 cells by qRT-PCR; assay type: functional, cell-based; summary of the method: as §5

**Q.** Which Activity [1] does the source give for `CCCC(=O)OC[C@H]1OC(OC(=O)CCC)[C@@H](OC(=O)CCC)[C@@H](OC(=O)CCC)[C@@H]1OC(=O)CCC` (stereo partly specified) here?
**A.** Its Activity is “inactive”.

**Q.** And the Activity [2]?
**A.** The Activity was “inactive”.

**Q.** What about the Activity [3] of the same compound?
**A.** Its Activity is “Active”.

**Q.** And the Activity [4]?
**A.** The Activity was “Active”.

**Q.** And the Activity [5]?
**A.** The Activity was “inactive”.

**Q.** What about the Activity [6] of the same compound?
**A.** The Activity was “inactive”.

**Q.** What about the Activity [7] of the same compound?
**A.** The Activity was “inactive”.

**Q.** What about the Activity [8] of the same compound?
**A.** The Activity was “Active”.

**Q.** What about the Activity [9] of the same compound?
**A.** Its Activity is “Active”.

**Q.** What about the Activity [10] of the same compound?
**A.** The Activity was “inactive”.

**Q.** And the Activity [11]?
**A.** The Activity was “Active”.

**Q.** What about the Activity [12] of the same compound?
**A.** The Activity was “Active”.

**Q.** Which results are given for `CCCC(=O)OC[C@H]1OC(OC(=O)CCC)[C@@H](NC(C)=O)[C@@H](OC(=O)CCC)[C@@H]1OC(=O)CCC` (stereo partly specified)?
**A.** Activity [1]: inactive; Activity [2]: Dose-dependent effect; Activity [3]: Active; Activity [13]: Active; Activity [14]: Active; Activity [4]: Active; Activity [5]: Active; Activity [15]: Dose-dependent effect; Activity [16]: 75%; Activity [17]: Active; Activity [8]: Active; Activity [18]: Active; Activity [19]: 75%; Activity [9]: Active; Activity [10]: Active; Activity [11]: inactive; Activity [20]: Active; Activity [21]: Active; Activity [12]: Active

**Q.** How did the Activity [22] turn out when `CCCC(=O)OC[C@H]1OC(O)[C@@H](NC(C)=O)[C@@H](OC(=O)CCC)[C@@H]1OC(=O)CCC` (stereo partly specified) was run?
**A.** The Activity was “Active”.

**Q.** What about the Activity [23] of the same compound?
**A.** The Activity was “Active”.

**Q.** What about the Activity [24] of the same compound?
**A.** The Activity was “Active”.

**Q.** Which Activity [25] does the source give for `CC(=O)N[C@H](C=O)[C@@H](O)[C@H](O)[C@H](O)CO` here?
**A.** The Activity was “inactive”.

**Q.** What about the Activity [26] of the same compound?
**A.** Its Activity is “Active”.

**Q.** And the Activity [27]?
**A.** Its Activity is “Active”.

**Q.** Which results are given for `CCCC(=O)O`?
**A.** Activity [3]: Active; Activity [12]: Active

**Q.** `CCCC(=O)OC1O[C@H](CO)[C@@H](OC(=O)CCC)[C@H](OC(=O)CCC)[C@@H]1NC(C)=O` (stereo partly specified) was tested. Which Activity [28] did it give?
**A.** Its Activity is “inactive”.

**Q.** What about the Activity [24] of the same compound?
**A.** The Activity was “Active”.

**Q.** Which Activity [29] does the source give for `CCCC(=O)OC[C@@H](OC(=O)CCC)[C@@H](OC(=O)CCC)[C@@H]1OC(OC(=O)CCC)(C(=O)OC)C[C@H](OC(=O)CCC)[C@@H]1NC(C)=O` (stereo partly specified) here?
**A.** Its Activity is “Active”.

**Q.** And the Activity [30]?
**A.** The Activity was “inactive”.

**Q.** What about the Activity [31] of the same compound?
**A.** Its Activity is “Active”.

**Q.** What about the Activity [32] of the same compound?
**A.** The Activity was “Active”.

**Q.** What about the Activity [33] of the same compound?
**A.** Its Activity is “Active”.
